Here are results for nine compounds from ChEMBL document CHEMBL5055635, “High-Throughput Crystallography Reveals Boron-Containing Inhibitors of a Penicillin-Binding Protein with Di- and Tricovalent Binding Modes” (J Med Chem, 2021).

The source made the active and inactive calls. The calls are words filed in the database; no cut-off is given here. Bounds are passed on as bounds.

The test system of assay [1] is Escherichia coli. Put plainly: Antimicrobial activity against Escherichia coli […] assessed as bacterial growth inhibition incubated for 18 hrs by CLSI protocol based broth microdilution method. It counts as functional.
The subject of assay [2] is Neisseria gonorrhoeae. The assay is described as follows: Antimicrobial activity against Neisseria gonorrhoeae ATCC 49226 assessed as bacterial growth inhibition incubated for 18 hrs by CLSI protocol based broth microdilution method. The format is functional. A general note: In broth dilution the organism is exposed to a series of concentrations in liquid medium.
Assay [3] deals with Pseudomonas aeruginosa. The assay is described as follows: Antimicrobial activity against permeabilized Pseudomonas aeruginosa assessed as bacterial growth inhibition incubated for 18 hrs by CLSI protocol based broth microdilution method. It counts as functional. The following applies: dose 150 µM.
The subject of assay [4] is Pseudomonas aeruginosa. Put plainly: Antimicrobial activity against Pseudomonas aeruginosa PAO1 assessed as bacterial growth inhibition incubated for 18 hrs by CLSI protocol based broth microdilution method. It counts as functional.
In assay [5] the test system is Haemophilus influenzae. Put plainly: Antimicrobial activity against Haemophilus influenzae ATCC 49766 assessed as bacterial growth inhibition incubated for 18 hrs by CLSI protocol based broth microdilution method. It counts as functional.
Assay [6] deals with Pseudomonas aeruginosa. The assay is described as follows: Reversible inhibition of Pseudomonas aeruginosa PBP3 using nitrocefin as substrate assessed as increase in irreversibly bound ceftazidime IC50 by two-fold dilution assay. The settings on record: dose 150.0 µM.
The subject of assay [7] is Neisseria gonorrhoeae. The assay is described as follows: Inhibition of Neisseria gonorrhoeae PBP2 assessed as residual activity at 1 mM preincubated for 1 hr followed by substrate addition measured after 30 mins by fluorescence anisotropy assay relative to control. Summed up: (§1)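 Purified PBP (60 nM) preincubated with compound for 1 h at 30 °C in 100 mM sodium phosphate pH 7 with 0.01% Triton. BOCILLIN FL (30 nM) was then added, and fluorescence anisotropy was read after 30 min. Residual activity is the percentage of the uninhibited control. Run in triplicate.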
Background: Fluorescence polarisation rises when a labelled molecule tumbles more slowly, as on binding a larger partner.

Assay [8] deals with Escherichia coli. The assay is described as follows: Inhibition of Escherichia coli PBP3 assessed as residual activity at 1 mM preincubated for 1 hr followed by substrate addition measured after 30 mins by fluorescence anisotropy assay relative to control. A digest of the protocol:
as §1

The subject of assay [9] is Pseudomonas aeruginosa. The assay is described as follows: Synergistic antimicrobial activity against Pseudomonas aeruginosa PAO1 assessed as bacterial growth inhibition in presence of piperacillin incubated for 18 hrs by checkerboard titration method. It counts as functional, organism-based.
Assay [10] concerns Acinetobacter baumannii. The assay is described as follows: Antimicrobial activity against Acinetobacter baumannii ATCC 19606 assessed as bacterial growth inhibition incubated for 18 hrs by CLSI protocol based broth microdilution method. The following applies: ATCC 19606 = CIP 70.34 = JCM 6841. The format is functional.
For assay [11], the system named is Escherichia coli. Put plainly: Synergistic antimicrobial activity against Escherichia coli […] assessed as bacterial growth inhibition in presence of piperacillin incubated for 18 hrs by checkerboard titration method. It counts as functional, organism-based.
The subject of assay [12] is Haemophilus influenzae. The assay is described as follows: Inhibition of Haemophilus influenzae PBP3 assessed as residual activity at 1 mM preincubated for 1 hr followed by substrate addition measured after 30 mins by fluorescence anisotropy assay relative to control. Summed up: as §1
In assay [13] the test system is Acinetobacter baumannii. Put plainly: Inhibition of Acinetobacter baumannii PBP3 assessed as residual activity at 1 mM preincubated for 1 hr followed by substrate addition measured after 30 mins by fluorescence anisotropy assay relative to control. A digest of the protocol: as §1
In assay [14] the test system is Pseudomonas aeruginosa. Put plainly: Inhibition of Pseudomonas aeruginosa PBP3 at 1 mM using bocillin FL as a fluorogenic substrate preincubated for 0 to 60 mins followed by substrate addition measured after 30 mins by fluorescence anisotropy assay. The settings on record: time 0-60 min. Summed up:
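PaPBP3 preincubated with compound for 0, 30 or 60 min before BOCILLIN FL was added to start the reaction. Otherwise the standard FA competition format: 60 nM protein, 30 nM BOCILLIN FL, pH 7 sodium phosphate with 0.01% Triton, 30 °C.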

The subject of assay [15] is Pseudomonas aeruginosa. Put plainly: Inhibition of Pseudomonas aeruginosa PBP3 using bocillin FL as a fluorogenic substrate assessed as residual activity at 1 mM preincubated for 1 hr followed by substrate addition measured after 30 mins by fluorescence anisotropy assay relative to control. Summed up: as §1
For assay [16], the system named is Pseudomonas aeruginosa. The assay is described as follows: Inhibition of Pseudomonas aeruginosa PBP3 using bocillin FL as a fluorogenic substrate assessed as residual activity at 100 uM preincubated for 1 hr followed by substrate addition measured after 30 mins by fluorescence anisotropy assay relative to control. A digest of the protocol: as §1
Assay [17] concerns Pseudomonas aeruginosa. Put plainly: Inhibition of Pseudomonas aeruginosa PBP3 using (2-((benzoyl-D-alanyl)thio)acetic acid) as a substrate assessed as residual activity by measuring substrate turnover at 100 uM incubated for 1 hr followed by substrate addition by absorbance based assay relative to control. A digest of the protocol:
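PaPBP3 (400 nM; 200 nM final) incubated with compound for 1 h at 30 °C in 100 mM sodium phosphate pH 7 with 0.01% Triton. S2d and DTNB (1 mM each, final) were then added, and A412 was followed at 30 °C. Initial rates were corrected for non-enzymatic hydrolysis, measured with 1 mM aztreonam. Residual activity is the percentage of the untreated control. Three technical replicates, standard error.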

For the compound `NC(=O)[C@H](NC(=O)c1ccc2c(c1)B(O)OC2CC(=O)O)c1ccccc1` (stereo partly specified), the MIC with Escherichia coli [1], in the assay with Neisseria gonorrhoeae [2], in the assay on Pseudomonas aeruginosa [3], in the assay on Pseudomonas aeruginosa [4], in the assay with Haemophilus influenzae [5] and in the assay on Acinetobacter baumannii [10] was > 64 µg/mL in each case. Moreover, the inhibition entry in the assay with Pseudomonas aeruginosa [6] and with Pseudomonas aeruginosa [14] was “inactive” in each case. The Activity is > 90% in the assay with Neisseria gonorrhoeae [7], > 90% with Escherichia coli [8], 32% in the assay on Haemophilus influenzae [12] and 73% with Acinetobacter baumannii [13]. Moreover, the result with Pseudomonas aeruginosa [9] and in the assay with Escherichia coli [11] was inactive.

In the case of `OB(O)c1cccc(-c2nnn[nH]2)c1`, in the assay on Pseudomonas aeruginosa [15], the Activity came out at 82%.

Consider `O=C1CN(C(=O)CNC(=O)c2ccc3c(c2)B(O)OC3)CCN1`, for which the Activity in the assay with Pseudomonas aeruginosa [15] was > 90%.

Consider `O=C(c1ccc2c(c1)B(O)OC2)N(Cc1ccccc1)Cc1ccccc1`, for which the MIC in the assay with Escherichia coli [1], in the assay with Pseudomonas aeruginosa [3] and with Pseudomonas aeruginosa [4] was > 64 µg/mL throughout. Besides, in the assay with Pseudomonas aeruginosa [16], the Activity is 87%.

Consider `COC(=O)[C@H](NC(=O)c1ccc2c(c1)B(O)OC2)c1ccccc1`, for which the MIC with Escherichia coli [1], with Pseudomonas aeruginosa [3] and in the assay on Pseudomonas aeruginosa [4] was > 64 µg/mL in each case. For the same compound, the Activity in the assay with Pseudomonas aeruginosa [16] and in the assay with Pseudomonas aeruginosa [17] was > 90% in each case.

As for `CN1CCN(C(=O)[C@@H](Cc2ccccc2)NC(=O)c2ccc3c(c2)B(O)OC3)CC1=O`, the Activity in the assay with Pseudomonas aeruginosa [15] was > 90%.

On to `CN1CCN(C(=O)CNC(=O)c2ccc3c(c2)B(O)OC3)CC1=O`, for which the Activity in the assay on Pseudomonas aeruginosa [15] is > 90%.

Take `O=C(O)C[C@@H]1OB(O)c2ccc(OCc3ccccc3)cc21`: the Activity in the assay on Pseudomonas aeruginosa [15] was found to be 20%.

On to `CN1CCN(C(=O)CNC(=O)c2ccc3c(c2)B(O)OC3CC(=O)O)CC1=O` (stereo unspecified), for which the MIC in the assay on Escherichia coli [1], in the assay on Pseudomonas aeruginosa [3] and in the assay on Pseudomonas aeruginosa [4] was > 64 µg/mL in each case.
